According to ChEMBL document CHEMBL5532695, “4-Trifluoromethyl bithiazoles as broad-spectrum antimicrobial agents for virus-related bacterial infections or co-infections” (RSC Med Chem, 2024):

Test system: Zika virus
Experiment: not given
Settings: vero e6; call rule not given here

Compound	IC50
CC(C)(C)C(=O)Nc1nc(C(F)(F)F)c(-c2csc(Nc3ccc(O)c(C(=O)O)c3)n2)s1	Not Active

Test system: enterovirus D68
Experiment: microbe, parasite or virus in culture
Settings: Enterovirus D, HeLa, 48 h

Compound	IC50
CC(C)(C)C(=O)Nc1nc(C(F)(F)F)c(-c2c[nH]c(Nc3cccc(C(F)(F)F)c3)n2)s1	5.74 µM
COC(=O)c1cc(Nc2nc(-c3sc(NC(=O)C(C)(C)C)nc3C(F)(F)F)cs2)cc(C(F)(F)F)c1	2.01 µM
CC(C)(C)C(=O)Nc1nc(C(F)(F)F)c(-c2csc(Nc3ccc(O)c(C(=O)O)c3)n2)s1	10 µM

Target: Phosphatidylinositol 4-kinase beta (Homo sapiens, UniProt Q9UBF8)
Experiment: Inhibition of recombinant full length his tagged PI4KB (unknown origin) incubated for 10 mins in presence of ATP by ADP-glo kinase assay
Settings: not given

Sequence of Phosphatidylinositol 4-kinase beta (Q9UBF8 whole entry): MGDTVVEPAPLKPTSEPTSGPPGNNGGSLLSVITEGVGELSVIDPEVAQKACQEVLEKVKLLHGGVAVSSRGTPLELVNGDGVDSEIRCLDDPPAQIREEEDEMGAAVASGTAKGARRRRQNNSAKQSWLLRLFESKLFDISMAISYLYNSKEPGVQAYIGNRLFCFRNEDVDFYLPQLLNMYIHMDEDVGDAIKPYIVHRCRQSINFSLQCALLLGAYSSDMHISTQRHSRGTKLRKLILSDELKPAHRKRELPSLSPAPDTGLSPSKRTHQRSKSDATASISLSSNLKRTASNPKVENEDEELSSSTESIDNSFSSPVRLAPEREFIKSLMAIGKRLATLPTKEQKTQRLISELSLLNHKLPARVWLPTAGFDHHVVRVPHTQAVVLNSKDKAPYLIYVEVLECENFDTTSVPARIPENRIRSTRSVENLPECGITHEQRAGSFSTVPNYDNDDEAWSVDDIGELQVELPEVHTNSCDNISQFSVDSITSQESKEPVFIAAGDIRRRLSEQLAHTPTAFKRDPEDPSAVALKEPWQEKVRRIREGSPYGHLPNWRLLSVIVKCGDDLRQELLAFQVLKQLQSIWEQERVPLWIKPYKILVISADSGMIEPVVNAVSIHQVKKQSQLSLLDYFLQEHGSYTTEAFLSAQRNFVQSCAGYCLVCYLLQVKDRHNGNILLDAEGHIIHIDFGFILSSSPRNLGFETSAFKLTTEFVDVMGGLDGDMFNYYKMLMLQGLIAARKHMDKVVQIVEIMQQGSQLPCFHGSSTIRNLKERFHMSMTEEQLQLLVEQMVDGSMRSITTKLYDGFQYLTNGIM

Compound	IC50
CC(C)(C)C(=O)Nc1nc(C(F)(F)F)c(-c2c[nH]c(Nc3cccc(C(F)(F)F)c3)n2)s1	Not Active
COC(=O)c1cc(Nc2nc(-c3sc(NC(=O)C(C)(C)C)nc3C(F)(F)F)cs2)cc(C(F)(F)F)c1	Not Active

Test system: Bacillus subtilis
Experiment: Antibacterial activity against Bacillus subtilis ATCC 6633 assessed as reduction in microbial growth measured after 18 hrs by CLSI based broth microdilution method
Assay type: functional
Settings: not given
In short: (§1)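 MIC by CLSI broth microdilution in Mueller–Hinton medium, triplicate. Inoculum 5 × 10^4 CFU per well. Compounds taken up in DMSO (50 mg mL−1 stock) and diluted in medium. Read after 18 h at 35 ± 2 °C.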

Compound	MIC
CC(C)(C)C(=O)Nc1nc(C(F)(F)F)c(-c2c[nH]c(Nc3cccc(C(F)(F)F)c3)n2)s1	> 32 µg/mL
COC(=O)c1cc(Nc2nc(-c3sc(NC(=O)C(C)(C)C)nc3C(F)(F)F)cs2)cc(C(F)(F)F)c1	> 32 µg/mL
CC(C)(C)C(=O)Nc1nc(C(F)(F)F)c(-c2csc(Nc3ccc(O)c(C(=O)O)c3)n2)s1	32 µg/mL

Test system: Enterococcus faecalis
Experiment: Antibacterial activity against Enterococcus faecalis ATCC 29212 assessed as reduction in microbial growth measured after 18 hrs by CLSI based broth microdilution method
Assay type: functional
Settings: not given
In short: as §1

Compound	MIC
CC(C)(C)C(=O)Nc1nc(C(F)(F)F)c(-c2c[nH]c(Nc3cccc(C(F)(F)F)c3)n2)s1	> 32 µg/mL
COC(=O)c1cc(Nc2nc(-c3sc(NC(=O)C(C)(C)C)nc3C(F)(F)F)cs2)cc(C(F)(F)F)c1	> 32 µg/mL
CC(C)(C)C(=O)Nc1nc(C(F)(F)F)c(-c2csc(Nc3ccc(O)c(C(=O)O)c3)n2)s1	> 32 µg/mL

Test system: Escherichia coli
Experiment: Synergistic antibacterial activity against Escherichia coli CCUGT incubated for 18 to 24 hrs in presence of colistin by broth microdilution method
Assay type: functional
Settings: time 18-24 hrs

Compound	MAC
CC(C)(C)C(=O)Nc1nc(C(F)(F)F)c(-c2c[nH]c(Nc3cccc(C(F)(F)F)c3)n2)s1	32 µg/mL
COC(=O)c1cc(Nc2nc(-c3sc(NC(=O)C(C)(C)C)nc3C(F)(F)F)cs2)cc(C(F)(F)F)c1	>64 µg/mL
CC(C)(C)C(=O)Nc1nc(C(F)(F)F)c(-c2csc(Nc3ccc(O)c(C(=O)O)c3)n2)s1	>64 µg/mL

Test system: not listed separately
Experiment: Cytotoxicity against african green monkey Vero E6 cells assessed as reduction in cell viability by MTT assay
Assay type: toxicity, cell-based
Settings: chlorocebus sabaeus, Vero E6 cells (Vero C1008)
In short: (§2)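 MTT viability on HeLa or VeroE6 cells, run in parallel with the antiviral assays. CC50 from variable-slope sigmoidal dose–response regression.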

Compound	CC50
CC(C)(C)C(=O)Nc1nc(C(F)(F)F)c(-c2c[nH]c(Nc3cccc(C(F)(F)F)c3)n2)s1	> 50 µM
COC(=O)c1cc(Nc2nc(-c3sc(NC(=O)C(C)(C)C)nc3C(F)(F)F)cs2)cc(C(F)(F)F)c1	> 50 µM
CC(C)(C)C(=O)Nc1nc(C(F)(F)F)c(-c2csc(Nc3ccc(O)c(C(=O)O)c3)n2)s1	> 50 µM

Test system: Zika virus
Experiment: microbe, parasite or virus in culture
Settings: Vero C1008, 72 h

Compound	IC50
CC(C)(C)C(=O)Nc1nc(C(F)(F)F)c(-c2c[nH]c(Nc3cccc(C(F)(F)F)c3)n2)s1	8.52 µM
COC(=O)c1cc(Nc2nc(-c3sc(NC(=O)C(C)(C)C)nc3C(F)(F)F)cs2)cc(C(F)(F)F)c1	6.13 µM

Test system: Bacillus subtilis
Experiment: Bactericidal activity against Bacillus subtilis ATCC 6633 assessed as reduction in microbial growth measured after 18 hrs by CLSI based broth microdilution method
Assay type: functional
Settings: not given
In short: (§3)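 MBC by CLSI broth microdilution in Mueller–Hinton medium, triplicate. Inoculum 5 × 10^4 CFU per well. Read after 18 h at 35 ± 2 °C.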

Compound	MBC
CC(C)(C)C(=O)Nc1nc(C(F)(F)F)c(-c2csc(Nc3ccc(O)c(C(=O)O)c3)n2)s1	> 32 µg/mL

Test system: Klebsiella pneumoniae
Experiment: Synergistic antibacterial activity against Klebsiella pneumoniae ATCC 13833 incubated for 18 to 24 hrs in presence of colistin by broth microdilution method
Assay type: functional
Settings: time 18-24 hrs

Compound	MAC
CC(C)(C)C(=O)Nc1nc(C(F)(F)F)c(-c2c[nH]c(Nc3cccc(C(F)(F)F)c3)n2)s1	>64 µg/mL
COC(=O)c1cc(Nc2nc(-c3sc(NC(=O)C(C)(C)C)nc3C(F)(F)F)cs2)cc(C(F)(F)F)c1	>64 µg/mL
CC(C)(C)C(=O)Nc1nc(C(F)(F)F)c(-c2csc(Nc3ccc(O)c(C(=O)O)c3)n2)s1	>64 µg/mL

Test system: Streptococcus pyogenes
Experiment: Bactericidal activity against Streptococcus pyogenes ATCC 12344 assessed as reduction in microbial growth measured after 18 hrs by CLSI based broth microdilution method
Assay type: functional
Settings: not given
In short: as §3

Compound	MBC
CC(C)(C)C(=O)Nc1nc(C(F)(F)F)c(-c2csc(Nc3ccc(O)c(C(=O)O)c3)n2)s1	> 32 µg/mL

Test system: not listed separately
Experiment: Cytotoxicity against human HeLa cells assessed as reduction in cell viability by MTT assay
Assay type: toxicity, cell-based
Settings: not given
In short: as §2

Compound	CC50
CC(C)(C)C(=O)Nc1nc(C(F)(F)F)c(-c2c[nH]c(Nc3cccc(C(F)(F)F)c3)n2)s1	> 50 µM
COC(=O)c1cc(Nc2nc(-c3sc(NC(=O)C(C)(C)C)nc3C(F)(F)F)cs2)cc(C(F)(F)F)c1	47.3 µM
CC(C)(C)C(=O)Nc1nc(C(F)(F)F)c(-c2csc(Nc3ccc(O)c(C(=O)O)c3)n2)s1	> 50 µM

Test system: Streptococcus pyogenes
Experiment: Antibacterial activity against Streptococcus pyogenes ATCC 12344 assessed as reduction in microbial growth measured after 18 hrs by CLSI based broth microdilution method
Assay type: functional
Settings: not given
In short: as §1

Compound	MIC
CC(C)(C)C(=O)Nc1nc(C(F)(F)F)c(-c2c[nH]c(Nc3cccc(C(F)(F)F)c3)n2)s1	> 32 µg/mL
COC(=O)c1cc(Nc2nc(-c3sc(NC(=O)C(C)(C)C)nc3C(F)(F)F)cs2)cc(C(F)(F)F)c1	> 32 µg/mL
CC(C)(C)C(=O)Nc1nc(C(F)(F)F)c(-c2csc(Nc3ccc(O)c(C(=O)O)c3)n2)s1	16 µg/mL

Test system: Acinetobacter baumannii
Experiment: Synergistic antibacterial activity against Acinetobacter baumannii ATCC 17978 incubated for 18 to 24 hrs in presence of colistin by broth microdilution method
Assay type: functional
Settings: time 18-24 hrs

Compound	MAC
CC(C)(C)C(=O)Nc1nc(C(F)(F)F)c(-c2c[nH]c(Nc3cccc(C(F)(F)F)c3)n2)s1	16 µg/mL
COC(=O)c1cc(Nc2nc(-c3sc(NC(=O)C(C)(C)C)nc3C(F)(F)F)cs2)cc(C(F)(F)F)c1	>64 µg/mL
CC(C)(C)C(=O)Nc1nc(C(F)(F)F)c(-c2csc(Nc3ccc(O)c(C(=O)O)c3)n2)s1	>64 µg/mL

Test system: rhinovirus A16
Experiment: microbe, parasite or virus in culture
Settings: Rhinovirus A, HeLa, 48 h

Compound	IC50
CC(C)(C)C(=O)Nc1nc(C(F)(F)F)c(-c2c[nH]c(Nc3cccc(C(F)(F)F)c3)n2)s1	10.4 µM
COC(=O)c1cc(Nc2nc(-c3sc(NC(=O)C(C)(C)C)nc3C(F)(F)F)cs2)cc(C(F)(F)F)c1	0.25 µM
CC(C)(C)C(=O)Nc1nc(C(F)(F)F)c(-c2csc(Nc3ccc(O)c(C(=O)O)c3)n2)s1	9.77 µM

Test system: Staphylococcus aureus
Experiment: Antibacterial activity against Staphylococcus aureus ATCC 25923 assessed as reduction in microbial growth measured after 18 hrs by CLSI based broth microdilution method
Assay type: functional
Settings: not given
In short: as §1

Compound	MIC
CC(C)(C)C(=O)Nc1nc(C(F)(F)F)c(-c2c[nH]c(Nc3cccc(C(F)(F)F)c3)n2)s1	> 32 µg/mL
COC(=O)c1cc(Nc2nc(-c3sc(NC(=O)C(C)(C)C)nc3C(F)(F)F)cs2)cc(C(F)(F)F)c1	> 32 µg/mL
CC(C)(C)C(=O)Nc1nc(C(F)(F)F)c(-c2csc(Nc3ccc(O)c(C(=O)O)c3)n2)s1	> 32 µg/mL

Test system: Pseudomonas aeruginosa
Experiment: Synergistic antibacterial activity against Pseudomonas aeruginosa ATCC 27853 incubated for 18 to 24 hrs in presence of colistin by broth microdilution method
Assay type: functional
Settings: time 18-24 hrs

Compound	MAC
CC(C)(C)C(=O)Nc1nc(C(F)(F)F)c(-c2c[nH]c(Nc3cccc(C(F)(F)F)c3)n2)s1	>64 µg/mL
COC(=O)c1cc(Nc2nc(-c3sc(NC(=O)C(C)(C)C)nc3C(F)(F)F)cs2)cc(C(F)(F)F)c1	>64 µg/mL
CC(C)(C)C(=O)Nc1nc(C(F)(F)F)c(-c2csc(Nc3ccc(O)c(C(=O)O)c3)n2)s1	>64 µg/mL
